Consider 21 compounds from ChEMBL document CHEMBL1150222, “Benzophenones and xanthones with isoprenoid groups from Cudrania cochinchinensis” (J Nat Prod, 2001).

For data set [1], the system named is HSC-2. Put plainly: Cytotoxicity against human HSC2 cells. Type of data set: functional. Summed up:
(§1)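 Human oral squamous carcinoma HSC-2 cells and normal human gingival fibroblasts (HGF) were incubated 24 h with compound added in EtOH (final EtOH in medium below 1%). Viable cells were read as A540 against untreated controls. CC50 is reported in mM as the mean of duplicate determinations.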

The nature of data set [2]: Cytotoxicity against HGF cells. The following applies: human. The data set is classed as cell-based. In a few lines: as §1
In data set [3] the test system is HSC-2. Put plainly: Selectivity ratio CC50 for HGF to CC50 for human HSC-2 cells.

For `CC(C)=CCc1c(O)cccc1C(=O)c1cc2c(cc1O)OC(C)(C)C=C2` [CUDRAPHENONE A], the CC50 in the data set with HSC-2 [1] turned out to be 170 µM; in data set [2], 430 µM. Further, the Ratio in the data set with HSC-2 [3] turned out to be 2.5.

Consider `C=CC(C)(C)c1c(O)cc2oc3c(O)c(O)cc(CC=C(C)C)c3c(=O)c2c1O` [ALVAXANTHONE], for which the CC50 in the data set on HSC-2 [1] came out at 22 µM; in data set [2] it was 25 µM. For the same compound, the Ratio in the data set on HSC-2 [3] was determined as 1.1.

Take `CC1(C)C=Cc2c(cc3oc4c(O)cccc4c(=O)c3c2O)O1`: the CC50 with HSC-2 [1] is 480 µM; in data set [2], greater than 650 µM. Also, in the data set with HSC-2 [3], the Ratio is greater than 1.4.

In the case of `CC(C)=CCc1cc2c(=O)c3c(O)c4c(cc3oc2c(O)c1O)OC(C)C4(C)C` (centres undefined) [GERONTOXANTHONE G], the CC50 (in the data set with HSC-2 [1]; in data set [2]) was greater than 510 µM in each case.

For `CC1Oc2cc3oc4c(O)c5c(cc4c(=O)c3c(O)c2C1(C)C)C=CC(C)(C)O5` (centres undefined) [GERONTOXANTHONE A], the CC50 (in the data set with HSC-2 [1]; in data set [2]) was greater than 510 µM in each case.

Turning to `C=CC(C)(C)c1c(O)cc2oc3c(O)c4c(cc3c(=O)c2c1O)C=CC(C)(C)O4` [GERONTOXANTHONE B], the figures for the CC50 (with HSC-2 [1]; in data set [2]) were 390 µM and greater than 510 µM, respectively. The Ratio with HSC-2 [3] is greater than 1.3.

On to `CC(C)=CCc1c(O)cccc1C(=O)c1c(O)cc(O)c(CC=C(C)C)c1O` [CUDRAPHENONE D], for which the results for the half-maximal cytotoxic concentration (CC50) (with HSC-2 [1]; in data set [2]) were 52 µM and 190 µM, respectively. Further, in the data set with HSC-2 [3], the Ratio is recorded as 3.7.

For the compound `CC1(C)C=Cc2c(cc3occ(-c4ccc(O)cc4)c(=O)c3c2O)O1` [ALPINUMISOFLAVONE], the results for the CC50 (in the data set on HSC-2 [1]; in data set [2]) were 400 µM and greater than 600 µM, respectively. In addition, in the data set with HSC-2 [3], the Ratio is greater than 1.5.

As for `CC(C)=CCc1cc(C(=O)c2cccc(O)c2CC=C(C)C)c(O)cc1O` [CUDRAPHENONE B], the figures for the CC50 (in the data set with HSC-2 [1]; in data set [2]) were 36 µM and 90 µM, respectively. Besides, the Ratio in the data set with HSC-2 [3] is listed as 2.5.

On to `C=CC(C)(C)c1c(O)c(CC=C(C)C)c(O)c2c(=O)c3ccc(O)c(O)c3oc12` [GERONTOXANTHONE I], for which the CC50 in the data set on HSC-2 [1] is 430 µM; in data set [2], greater than 510 µM. In the data set on HSC-2 [3], the Ratio is greater than 1.1.

`CC(C)=CCc1c(O)cc2occ(-c3ccc(O)cc3)c(=O)c2c1O` [WIGHTEONE]: the CC50 with HSC-2 [1] worked out at 120 µM; in data set [2] it was 250 µM. In the data set with HSC-2 [3], the Ratio is listed as 2.1.

For `COc1cc(O)c(C(=O)c2cccc(O)c2CC=C(C)C)c(O)c1` [CUDRANONE], the CC50 in the data set on HSC-2 [1] is 400 µM; in data set [2] it was greater than 610 µM. For the same compound, the Ratio in the data set with HSC-2 [3] is reported as greater than 1.5.

For `CC(C)=CCc1c(O)cccc1C(=O)c1c(O)cc(O)c2c1OC(C)(C)C=C2` [CUDRAPHENONE C], the CC50 was found to be 92 µM in the data set with HSC-2 [1] and 190 µM in data set [2]. For the same compound, in the data set on HSC-2 [3], the Ratio came out at 2.1.

Consider `C=CC(C)(C)c1c2c(c(O)c3c(=O)c4ccc(O)c(O)c4oc13)C=CC(C)(C)O2` [MACLURAXANTHONE], for which the CC50 (with HSC-2 [1]; in data set [2]) was greater than 510 µM throughout.

On to `COc1c2ccoc2cc2oc(=O)ccc12` [BERGAPTEN], for which the CC50 in the data set on HSC-2 [1] is 720 µM; in data set [2], greater than 930 µM. Further, the Ratio in the data set on HSC-2 [3] was greater than 1.3.

`C=CC(C)(C)c1c(O)cc2oc3c(O)c(O)c(CC=C(C)C)cc3c(=O)c2c1O` [ISOALVAXANTHONE]: the CC50 amounted to 35 µM with HSC-2 [1] and 58 µM in data set [2]. Moreover, the Ratio in the data set with HSC-2 [3] amounted to 1.6.

`CC(C)=CCc1c(O)cc(O)c2c1OC(c1ccc(O)cc1)CC2=O` (centres undefined) [SOPHORAFLAVANONE B]: the half-maximal cytotoxic concentration (CC50) in the data set with HSC-2 [1] worked out at 130 µM; in data set [2] it was 190 µM. For the same compound, in the data set on HSC-2 [3], the Ratio came to 1.5.

Regarding `CC(C)=CCc1c(O)cc2oc3ccc(O)cc3c(=O)c2c1O`, the CC50 (in the data set on HSC-2 [1]; in data set [2]) was greater than 640 µM in each case.

Regarding `COc1cc(-c2coc3cc(O)cc(O)c3c2=O)ccc1O` [3'-O-METHYLOROBOL], the CC50 is 160 µM in the data set on HSC-2 [1] and greater than 670 µM in data set [2]. In addition, the Ratio with HSC-2 [3] is on record as greater than 4.2.

Consider `O=C1C[C@@H](c2ccc(O)cc2)Oc2cc(O)cc(O)c21` [NARINGENIN], for which the CC50 with HSC-2 [1] is 550 µM; in data set [2], greater than 740 µM. For the same compound, the Ratio in the data set on HSC-2 [3] is recorded as greater than 1.3.

In the case of `CC(C)=CCc1c(O)cc(O)c2c(=O)c3c(CC=C(C)C)c(O)ccc3oc12` [GERONTOXANTHONE H], the CC50 stood at 120 µM with HSC-2 [1] and 200 µM in data set [2]. In the data set on HSC-2 [3], the Ratio stood at 1.7.

One may read the CC50 as the concentration giving 50% cytotoxicity. A high value points to lower toxicity to the cells.
